Source: ChEMBL document CHEMBL5058577, “EUbOPEN Chemogenomics Library 2 (Multiplex)” (2022)

Tested on: Fibroblast
Assay: Multiplex assay against human fibroblast
Format: toxicity, cell-based
Method in brief: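 At seeding, live cells were stained with Hoechst33342, BioTracker Green Microtubule Cytoskeleton Dye, MitoTracker Red and Annexin V Alexa Fluor 680. After compound addition they were imaged on a CQ1 microscope at 37°C and 5% CO2, and CellPathfinder machine-learning gating sorted them into Hoechst high-intensity objects or normal cells, with normal cells further split into healthy, pyknosed or fragmented nuclei and pyknosed cells into mitotic or apoptotic. Tubulin, mitochondrial-mass and membrane-permeability phenotypes are given as per cents of cells with healthy nuclei.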

[1] = 12 h, 1 µM, compound concentration 1 uM, replicate 1
[2] = 12 h, 1 µM, compound concentration 1 uM, replicate 2
[3] = 12 h, 10 µM, compound concentration 10 uM, replicate 1
[4] = 12 h, 10 µM, compound concentration 10 uM, replicate 2
[5] = 24 h, 1 µM, compound concentration 1 uM, replicate 1
[6] = 24 h, 1 µM, compound concentration 1 uM, replicate 2
[7] = 24 h, 10 µM, compound concentration 10 uM, replicate 1
[8] = 24 h, 10 µM, compound concentration 10 uM, replicate 2
[9] = 48 h, 1 µM, compound concentration 1 uM, replicate 1
[10] = 48 h, 1 µM, compound concentration 1 uM, replicate 2
[11] = 48 h, 10 µM, compound concentration 10 uM, replicate 1
[12] = 48 h, 10 µM, compound concentration 10 uM, replicate 2

In the case of `COCCn1c(C)c(C)s/c1=N\C(=O)C1C(C)(C)C1(C)C`, the “Population Apoptotic (%)” value [1] is reported as 43%, the “Population Fragmented Nuclei (%)” value [1] is reported as 18% and the “Population Healthy Nuclei (%)” value [1] is reported as 69%. For the same compound, the “Population Hoechst High Intensity Objects (%)” value [1] was 0%, the “Population Membrane Permeable-Phenotype (%)” value [1] was 0% and the “Population Mitochondria Different-Phenotype (%)” value [1] was 7%. For the same compound, the “Population Mitotic Cells (%)” value [1] was 56%, the “Population Normal (%)” value [1] was 99% and the “Population Pyknosed Nuclei (%)” value [1] was 11%. The “Population Tubulin-Different-Phenotype (%)” value [1] was 34%, the “Total Cell Count” value [1] was 136 and the “Population Apoptotic (%)” value [2] was 40%. The “Population Fragmented Nuclei (%)” value [2] was 22%, the “Population Healthy Nuclei (%)” value [2] was 57% and the “Population Hoechst High Intensity Objects (%)” value [2] was 4%. The “Population Membrane Permeable-Phenotype (%)” value [2] was 1%, the “Population Mitochondria Different-Phenotype (%)” value [2] was 5% and the “Population Mitotic Cells (%)” value [2] was 60%. The “Population Normal (%)” value [2] was 95%, the “Population Pyknosed Nuclei (%)” value [2] was 19% and the “Population Tubulin-Different-Phenotype (%)” value [2] was 32%. For the same compound, the “Total Cell Count” value [2] was 133, the “Population Apoptotic (%)” value [3] was 64% and the “Population Fragmented Nuclei (%)” value [3] was 19%. The “Population Healthy Nuclei (%)” value [3] was 59%, the “Population Hoechst High Intensity Objects (%)” value [3] was 2% and the “Population Membrane Permeable-Phenotype (%)” value [3] was 1%. The “Population Mitochondria Different-Phenotype (%)” value [3] was 14%, the “Population Mitotic Cells (%)” value [3] was 35% and the “Population Normal (%)” value [3] was 97%. For the same compound, the “Population Pyknosed Nuclei (%)” value [3] was 20%, the “Population Tubulin-Different-Phenotype (%)” value [3] was 56% and the “Total Cell Count” value [3] was 167. For the same compound, the “Population Apoptotic (%)” value [4] was 37%, the “Population Fragmented Nuclei (%)” value [4] was 38% and the “Population Healthy Nuclei (%)” value [4] was 40%. The “Population Hoechst High Intensity Objects (%)” value [4] was 6%, the “Population Membrane Permeable-Phenotype (%)” value [4] was 13% and the “Population Mitochondria Different-Phenotype (%)” value [4] was 8%. The “Population Mitotic Cells (%)” value [4] was 62%, the “Population Normal (%)” value [4] was 93% and the “Population Pyknosed Nuclei (%)” value [4] was 21%. The “Population Tubulin-Different-Phenotype (%)” value [4] was 64%, the “Total Cell Count” value [4] was 120 and the “Population Apoptotic (%)” value [5] was 64%. For the same compound, the “Population Fragmented Nuclei (%)” value [5] was 15%, the “Population Healthy Nuclei (%)” value [5] was 72% and the “Population Hoechst High Intensity Objects (%)” value [5] was 2%. For the same compound, the “Population Membrane Permeable-Phenotype (%)” value [5] was 1%, the “Population Mitochondria Different-Phenotype (%)” value [5] was 5% and the “Population Mitotic Cells (%)” value [5] was 35%. For the same compound, the “Population Normal (%)” value [5] was 97%, the “Population Pyknosed Nuclei (%)” value [5] was 11% and the “Population Tubulin-Different-Phenotype (%)” value [5] was 38%. For the same compound, the “Total Cell Count” value [5] was 122, the “Population Apoptotic (%)” value [6] was 54% and the “Population Fragmented Nuclei (%)” value [6] was 28%. For the same compound, the “Population Healthy Nuclei (%)” value [6] was 54%, the “Population Hoechst High Intensity Objects (%)” value [6] was 3% and the “Population Membrane Permeable-Phenotype (%)” value [6] was 5%. The “Population Mitotic Cells (%)” value [6] was 45%, the “Population Normal (%)” value [6] was 96% and the “Population Pyknosed Nuclei (%)” value [6] was 17%. The “Population Tubulin-Different-Phenotype (%)” value [6] was 37%, the “Total Cell Count” value [6] was 132 and the “Population Apoptotic (%)” value [7] was 68%. For the same compound, the “Population Fragmented Nuclei (%)” value [7] was 20%, the “Population Healthy Nuclei (%)” value [7] was 59% and the “Population Hoechst High Intensity Objects (%)” value [7] was 4%. For the same compound, the “Population Membrane Permeable-Phenotype (%)” value [7] was 0%, the “Population Mitochondria Different-Phenotype (%)” value [7] was 15% and the “Population Mitotic Cells (%)” value [7] was 31%. For the same compound, the “Population Normal (%)” value [7] was 95%, the “Population Pyknosed Nuclei (%)” value [7] was 19% and the “Population Tubulin-Different-Phenotype (%)” value [7] was 61%. The “Total Cell Count” value [7] was 154, the “Population Apoptotic (%)” value [8] was 33% and the “Population Fragmented Nuclei (%)” value [8] was 40%. For the same compound, the “Population Healthy Nuclei (%)” value [8] was 36%, the “Population Hoechst High Intensity Objects (%)” value [8] was 3% and the “Population Membrane Permeable-Phenotype (%)” value [8] was 11%. For the same compound, the “Population Mitochondria Different-Phenotype (%)” value [8] was 19%, the “Population Mitotic Cells (%)” value [8] was 66% and the “Population Normal (%)” value [8] was 96%. The “Population Pyknosed Nuclei (%)” value [8] was 23%, the “Population Tubulin-Different-Phenotype (%)” value [8] was 66% and the “Total Cell Count” value [8] was 120. For the same compound, the “Population Apoptotic (%)” value [9] was 60%, the “Population Fragmented Nuclei (%)” value [9] was 23% and the “Population Healthy Nuclei (%)” value [9] was 63%. The “Population Hoechst High Intensity Objects (%)” value [9] was 4%, the “Population Membrane Permeable-Phenotype (%)” value [9] was 0% and the “Population Mitochondria Different-Phenotype (%)” value [9] was 4%. The “Population Mitotic Cells (%)” value [9] was 40%, the “Population Normal (%)” value [9] was 95% and the “Population Pyknosed Nuclei (%)” value [9] was 12%. For the same compound, the “Population Tubulin-Different-Phenotype (%)” value [9] was 43%, the “Total Cell Count” value [9] was 123 and the “Population Fragmented Nuclei (%)” value [10] was 31%. The “Population Healthy Nuclei (%)” value [10] was 56%, the “Population Hoechst High Intensity Objects (%)” value [10] was 7% and the “Population Membrane Permeable-Phenotype (%)” value [10] was 2%. For the same compound, the “Population Normal (%)” value [10] was 92%, the “Population Pyknosed Nuclei (%)” value [10] was 11% and the “Population Tubulin-Different-Phenotype (%)” value [10] was 45%. The “Total Cell Count” value [10] was 140, the “Population Apoptotic (%)” value [11] was 75% and the “Population Fragmented Nuclei (%)” value [11] was 23%. For the same compound, the “Population Healthy Nuclei (%)” value [11] was 56%, the “Population Hoechst High Intensity Objects (%)” value [11] was 7% and the “Population Membrane Permeable-Phenotype (%)” value [11] was 0%. The “Population Mitochondria Different-Phenotype (%)” value [11] was 22%, the “Population Mitotic Cells (%)” value [11] was 25% and the “Population Normal (%)” value [11] was 92%. For the same compound, the “Population Pyknosed Nuclei (%)” value [11] was 20%, the “Population Tubulin-Different-Phenotype (%)” value [11] was 67% and the “Total Cell Count” value [11] was 151. The “Population Apoptotic (%)” value [12] was 58%, the “Population Fragmented Nuclei (%)” value [12] was 49% and the “Population Healthy Nuclei (%)” value [12] was 34%. For the same compound, the “Population Hoechst High Intensity Objects (%)” value [12] was 8%, the “Population Membrane Permeable-Phenotype (%)” value [12] was 14% and the “Population Mitochondria Different-Phenotype (%)” value [12] was 11%. The “Population Mitotic Cells (%)” value [12] was 41%, the “Population Normal (%)” value [12] was 91% and the “Population Pyknosed Nuclei (%)” value [12] was 16%. For the same compound, the “Population Tubulin-Different-Phenotype (%)” value [12] was 65% and the “Total Cell Count” value [12] was 111.
